# Where “and” joins values, the source holds several entries; their conditions need not be identical. Identical values can stand only once. Like-named read-outs stand apart in the source and are kept apart here.
# How the values were obtained:
# [1] = type: in vivo, mice; conditions: for concentration at 60 min / concentration at 120 min: female, CD1-nu/nu (athymic), mouse, intravenous, 12.5 mg/kg
# Summary of the method: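 Female athymic CD1-nu/nu mice kept in SPF isolators, bearing MCF7 or SW620 xenografts (650 mm³). Test compound 12.5 mg/kg i.v. in equimolar phosphoric acid/saline, pH 5. Tumours homogenised in PBS (1:3 w/v) on ice. Plasma and tumour concentrations by LC-MS/MS. Means ± SD of 3 mice per time point.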
# T47D cells [2] = experiment: cell growth inhibition, SRB assay, 5-day continuous exposure; type: cell-based; conditions: Homo sapiens, 120 h
# Summary of the method: (§1)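 Human cancer cells in RPMI 1640 with 10% FBS, penicillin/streptomycin, at 37 °C and 5% CO2. Test compound (10 mM DMSO stock) given by continuous exposure for 5 days. Growth measured by SRB assay. […] Means ± SD of 3 independent experiments.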
# DNA-PK = DNA-PK (Homo sapiens, UniProt P78527); experiment: DNA-PK ex vivo pharmacodynamic assay, p53 peptide; set-up: species or system mice; conditions: SW-620, mouse, iv, read-out: inhibition of DNA-PK activity ex vivo in tumour
# Summary of the method: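 SW620 s.c. xenografts in female athymic CD1-nu/nu mice. Test compound 2.5 or 25 mg/kg i.v. (vehicle equimolar phosphoric acid, pH 5) or vehicle alone. Killed after 1 or 4 h. Tumours excised and homogenised. DNA-PK activity by ELISA of DNA-PK-dependent p53 peptide (Ser15) phosphorylation in homogenates. 3 mice per time point, mean ± SD.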
# LoVo cells = experiment: clonogenic survival assay; type: cell-based, human
# Summary of the method: (§2)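 Cells in RPMI 1640/10% FBS were exposed in 6-well plates for 16 h to etoposide or doxorubicin with or without test compound (1 μM), or to test compound alone. Cells then harvested and reseeded in drug-free medium. Colonies stained with crystal violet after 10-14 days and counted automatically. Fold enhancement = survival with cytotoxic alone / survival with cytotoxic + 1 μM test compound. Means ± SD, n = 3.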
# solubility = type: physicochemical; conditions: compared with NU7441
# PI-3K [3] = experiment: PI-3K-dependent AKT phosphorylation; type: cell-based, human; conditions: read-out: IC50 PI-3K-mediated AKT phosphorylation; MCF7 cells, IGF-1 stimulated
# Summary of the method: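 MCF7 cells in RPMI 1640/10% FBS. Exposed to a concentration range of test compound for 1 h, then 50 ng/ml IGF-1 for 30 min. Western blot of AKT Ser473 relative to total AKT. Rise above unstimulated baseline in treated cells expressed as % of the rise in control cells. Mean of three independent experiments fitted to a sigmoidal dose-response curve for IC50.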
# M059-Fus-1 cells = experiment: clonogenic survival assay, DNA-PKcs-proficient cells; type: cell-based, human
# Summary of the method: (§3)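 Human glioblastoma M059J cells (DNA-PKcs-deficient) and M059-Fus-1 cells (chromosome 8 transfected; G-418 200 μg/ml) in DMEM/10% FBS. Etoposide or doxorubicin alone or with 1 μM test compound, or test compound alone, for 16 h. Reseeded drug-free. Crystal violet colony counts after 10-14 days. Fold enhancement as survival ratio. Means ± SD, n = 3.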
# V3-YAC cells = experiment: clonogenic survival assay, DNA-PKcs-proficient cells; type: cell-based, Chinese hamster
# Summary of the method: (§4)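 Chinese hamster ovary V3 cells (DNA-PKcs-deficient) and V3-YAC cells (human DNA-PKcs on YAC; kept under G-418 500 μg/ml) in RPMI 1640/10% FBS. Etoposide alone or with 1 μM test compound, or test compound alone, for 16 h. Reseeded drug-free. Crystal violet colony counts after 10-14 days. Fold enhancement as survival ratio. Means ± SD of 3 independent experiments.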
# PI-3K γ = PI-3K γ (Homo sapiens, UniProt P48736); experiment: cell-free assay, PI-3K isoforms; type: biochemical; conditions: Supplementary Figure 1
# PI-3K [4] = experiment: PI-3K-dependent AKT phosphorylation; type: cell-based, human; conditions: SW620 cells
# PI-3K δ = PI-3K δ (Homo sapiens, UniProt O00329); experiment: cell-free assay, PI-3K isoforms; type: biochemical; conditions: Supplementary Figure 1
# MCF7 cells = experiment: cell growth inhibition, SRB assay, 5-day continuous exposure; type: cell-based, human
# Summary of the method: as §1
# [5] = plasma pharmacokinetics following different routes of administration; type: in vivo, Balb C mice; conditions: for CL: mice
# Summary of the method: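 Female Balb C mice given test compound at 10 mg/kg i.v., i.p. or p.o. Vehicle: equimolar phosphoric acid in sterile saline, final pH 5. Plasma sampled at 5-360 min, 3 mice per time point. Plasma levels by LC-MS/MS. PK parameters calculated from mean values.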
# M059J cells = experiment: clonogenic survival assay, DNA-PKcs-deficient cells; type: cell-based, human; conditions: M059J
# Summary of the method: as §3
# V3 cells = experiment: clonogenic survival assay, DNA-PKcs-deficient cells; type: cell-based, Chinese hamster
# Summary of the method: as §4
# T47D cells [6] = experiment: clonogenic survival assay; type: cell-based, human
# Summary of the method: as §2
# [7] = 1 μM, 16 hr exposure, single agent
# [8] = female, Balb C, mouse, ip, 10 mg/kg
# [9] = female, Balb C, mouse, iv, 10 mg/kg
# [10] = female, Balb C, mouse, po, 10 mg/kg
# Sequence of PI-3K γ (P48736 whole entry, species assumed, canonical isoform): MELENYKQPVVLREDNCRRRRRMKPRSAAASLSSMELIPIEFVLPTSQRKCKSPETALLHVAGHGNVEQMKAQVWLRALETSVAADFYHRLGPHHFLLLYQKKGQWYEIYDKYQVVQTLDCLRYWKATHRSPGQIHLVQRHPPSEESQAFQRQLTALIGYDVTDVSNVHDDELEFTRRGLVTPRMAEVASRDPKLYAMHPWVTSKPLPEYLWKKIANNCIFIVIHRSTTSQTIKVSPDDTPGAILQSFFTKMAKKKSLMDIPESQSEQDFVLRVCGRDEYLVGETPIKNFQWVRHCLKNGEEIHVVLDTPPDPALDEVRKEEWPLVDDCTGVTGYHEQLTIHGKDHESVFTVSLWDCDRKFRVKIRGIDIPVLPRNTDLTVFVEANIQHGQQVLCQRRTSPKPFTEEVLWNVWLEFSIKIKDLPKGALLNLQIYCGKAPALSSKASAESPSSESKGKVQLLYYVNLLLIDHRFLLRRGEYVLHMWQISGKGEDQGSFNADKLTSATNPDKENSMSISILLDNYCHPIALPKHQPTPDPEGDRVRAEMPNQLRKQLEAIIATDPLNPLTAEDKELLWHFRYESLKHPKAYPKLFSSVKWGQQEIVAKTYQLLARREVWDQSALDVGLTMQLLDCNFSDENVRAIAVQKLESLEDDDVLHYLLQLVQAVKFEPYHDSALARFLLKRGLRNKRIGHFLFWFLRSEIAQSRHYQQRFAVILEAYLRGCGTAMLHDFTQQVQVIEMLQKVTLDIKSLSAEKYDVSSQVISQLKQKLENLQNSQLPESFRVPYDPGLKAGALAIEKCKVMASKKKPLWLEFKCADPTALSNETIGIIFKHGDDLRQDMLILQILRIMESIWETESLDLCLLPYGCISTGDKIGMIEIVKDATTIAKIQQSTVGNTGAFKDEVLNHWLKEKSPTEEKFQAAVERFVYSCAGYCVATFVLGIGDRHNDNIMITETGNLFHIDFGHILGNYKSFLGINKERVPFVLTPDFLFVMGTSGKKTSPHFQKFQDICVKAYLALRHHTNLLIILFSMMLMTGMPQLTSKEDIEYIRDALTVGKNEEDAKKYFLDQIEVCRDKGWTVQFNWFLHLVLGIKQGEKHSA
# Sequence of PI-3K δ (O00329 whole entry, species assumed, canonical isoform): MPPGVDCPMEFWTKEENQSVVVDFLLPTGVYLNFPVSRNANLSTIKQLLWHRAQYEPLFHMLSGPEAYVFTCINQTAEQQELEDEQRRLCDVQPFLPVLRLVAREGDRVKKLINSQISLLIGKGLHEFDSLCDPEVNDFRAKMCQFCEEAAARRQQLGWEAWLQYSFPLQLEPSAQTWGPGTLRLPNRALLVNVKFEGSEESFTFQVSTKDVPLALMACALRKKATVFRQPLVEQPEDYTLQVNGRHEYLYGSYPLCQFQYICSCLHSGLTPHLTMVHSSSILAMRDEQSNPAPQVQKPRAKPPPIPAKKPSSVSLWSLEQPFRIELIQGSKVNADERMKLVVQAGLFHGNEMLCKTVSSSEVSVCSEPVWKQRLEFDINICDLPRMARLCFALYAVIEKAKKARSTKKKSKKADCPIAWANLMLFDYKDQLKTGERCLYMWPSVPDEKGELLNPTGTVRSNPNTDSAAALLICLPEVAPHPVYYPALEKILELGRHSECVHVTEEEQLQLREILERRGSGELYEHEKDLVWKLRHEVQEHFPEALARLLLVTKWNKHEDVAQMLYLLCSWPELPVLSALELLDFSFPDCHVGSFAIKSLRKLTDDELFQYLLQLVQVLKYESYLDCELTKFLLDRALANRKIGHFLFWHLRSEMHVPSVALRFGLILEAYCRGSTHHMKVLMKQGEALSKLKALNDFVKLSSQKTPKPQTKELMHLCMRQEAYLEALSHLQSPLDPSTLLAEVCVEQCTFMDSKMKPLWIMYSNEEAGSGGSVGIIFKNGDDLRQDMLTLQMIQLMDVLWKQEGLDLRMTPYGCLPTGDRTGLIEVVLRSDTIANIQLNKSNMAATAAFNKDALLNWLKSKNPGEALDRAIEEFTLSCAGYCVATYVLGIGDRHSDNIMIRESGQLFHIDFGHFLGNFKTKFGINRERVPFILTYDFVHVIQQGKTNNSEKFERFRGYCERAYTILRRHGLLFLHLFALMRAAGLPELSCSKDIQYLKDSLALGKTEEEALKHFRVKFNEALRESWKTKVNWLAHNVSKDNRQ
# Sequence of PI-3K δ (P27986 whole entry partner, species assumed, canonical isoform): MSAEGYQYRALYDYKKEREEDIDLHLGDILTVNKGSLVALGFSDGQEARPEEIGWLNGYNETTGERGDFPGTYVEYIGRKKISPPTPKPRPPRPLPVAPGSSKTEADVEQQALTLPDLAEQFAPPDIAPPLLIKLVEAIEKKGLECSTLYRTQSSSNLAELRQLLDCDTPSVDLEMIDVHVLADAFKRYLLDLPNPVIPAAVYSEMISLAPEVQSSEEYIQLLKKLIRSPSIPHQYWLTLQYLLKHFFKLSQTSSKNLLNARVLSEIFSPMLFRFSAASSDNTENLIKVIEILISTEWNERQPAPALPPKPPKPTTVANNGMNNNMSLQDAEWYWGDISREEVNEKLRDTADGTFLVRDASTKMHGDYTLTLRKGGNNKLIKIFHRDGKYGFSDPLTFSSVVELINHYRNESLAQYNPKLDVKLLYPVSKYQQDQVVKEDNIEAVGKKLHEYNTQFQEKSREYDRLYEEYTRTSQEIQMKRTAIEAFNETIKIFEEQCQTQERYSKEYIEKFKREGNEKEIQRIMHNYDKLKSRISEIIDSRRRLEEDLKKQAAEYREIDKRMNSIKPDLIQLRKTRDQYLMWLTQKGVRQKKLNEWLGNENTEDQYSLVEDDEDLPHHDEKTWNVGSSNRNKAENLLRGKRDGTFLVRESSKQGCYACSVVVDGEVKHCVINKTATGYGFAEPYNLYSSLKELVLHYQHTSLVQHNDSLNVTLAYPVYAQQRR
compound,measurement,setting,value
"CCN1CCN(CC(=O)Nc2ccc(-c3cccc4c(=O)cc(N5CCOCC5)oc34)c3sc4ccccc4c23)CC1 [KU-0060648, 2-(4-ethylpiperazin-1-yl)-N-(4-(2-morpholino-4-oxo-4H-chromen-8-yl)dibenzo[b,d]thiophen-1-yl)acetamide]",concentration maintained in the tumour,"[1]; SW620 xenografts, 12.5 mg/kg i.v., for at least 4 hours",over 1 μM
same,concentration at 60 min,[1]; plasma,2.1 ± 0.5 µM
same,concentration at 120 min,[1]; plasma,700 ± 200 nM
same,concentration at 60 min,[1]; tumour (SW620 xenograft),4.9 ± 0.3 µM
same,concentration at 120 min,[1]; tumour (SW620 xenograft),2900 ± 400 nM
same,GI50,T47D cells [2],410 nM
same,inhibition at 1 µM,T47D cells [2]; read-out: inhibition of cell growth,> 50%
same,inhibition at 25 mg/kg,DNA-PK,~100%
same,Fold enhancement of doxorubicin cytotoxicity (survival cytotoxic alone/survival cytotoxic + 1 μM KU-0060648),"LoVo cells; 100 nM doxorubicin, 16 hr",73±29 fold
same,overall cell survival (clonogenic),LoVo cells; [7],≥ 80%
same,fold greater solubility,solubility,> 500 fold
same,IC50,PI-3K [3],39 nM and 40 nM
same,fold enhancement of etoposide cytotoxicity,"M059-Fus-1 cells; M059-Fus-1, 1 μM KU-0060648, 16 hours",4 fold
same,fold enhancement of doxorubicin cytotoxicity,"M059-Fus-1 cells; M059-Fus-1, 1 μM KU-0060648, depending on the doxorubicin concentration",up to 32 fold
same,"reduction in cell viability, compound alone","M059-Fus-1 cells; M059-Fus-1, 1 μM, 16 hours",< 5%
same,fold enhancement of etoposide cytotoxicity,"V3-YAC cells; 1 μM KU-0060648, 16 hours",> 13 fold
same,"reduction in cell viability, compound alone","V3-YAC cells; 1 μM, 16 hours",< 15%
same,potency rank among the four PI-3K isoforms,PI-3K γ,least potency
same,inhibition of AKT phosphorylation,PI-3K [4]; at 10 μM,42%
same,IC50,"PI-3K [4]; read-out: IC50 PI-3K-mediated AKT phosphorylation, IGF-1 stimulated",> 10 µM
same,potency rank among the four PI-3K isoforms,PI-3K δ,greatest potency
same,GI50,"MCF7 cells; Homo sapiens, MCF7, 120 h",270 nM
same,"total cell growth over 5 days, of DMSO treated controls","MCF7 cells; MCF7, 1 μM",4%
same,inhibition of cell growth,"MCF7 cells; MCF7, 1 μM, 5 days, 1 µM",> 95% and > 50%
same,CL,[5]; 10 mg/kg i.p,54 mL/kg/min
same,CL,[5]; 10 mg/kg p.o,35 mL/kg/min
same,AUC(0-inf),[5]; [8],3150 ng·h/mL
same,Cmax,[5]; [8],900 ng/mL
same,Tmax,[5]; [8],30 min
same,bioavailability,[5]; [8],78%
same,half-life,[5]; [8],106 min
same,AUC(0-inf),[5]; [9],4030 ng·h/mL
same,Cmax,[5]; [9],1900 ng/mL
same,Tmax,[5]; [9],5 min
same,clearance,[5]; [9],41 mL/min/kg
same,half-life,[5]; [9],102 min
same,AUC(0-inf),[5]; [10],4780 ng·h/mL
same,Cmax,[5]; [10],900 ng/mL
same,Tmax,[5]; [10],120 min
same,bioavailability,[5]; [10],119%
same,half-life,[5]; [10],142 min
same,fold enhancement of doxorubicin cytotoxicity,M059J cells; 1 μM KU-0060648,1.4 fold
same,"reduction in cell viability, compound alone","M059J cells; 1 μM, 16 hours",< 5%
same,fold enhancement of etoposide cytotoxicity,"V3 cells; V3, 1 μM KU-0060648, 16 hours",2.5 fold
same,"reduction in cell viability, compound alone","V3 cells; V3, 1 μM, 16 hours",< 15%
same,Fold enhancement of doxorubicin cytotoxicity (survival cytotoxic alone/survival cytotoxic + 1 μM KU-0060648),"T47D cells [6]; 100 nM doxorubicin, 16 hr",58±35 fold
same,overall cell survival (clonogenic),T47D cells [6]; [7],≥ 80%

# Reference: publication PMC3428850 (Molecular cancer therapeutics, 2012)
